Calls of active or inactive are those of the source. The calls are words filed in the database; no cut-off is given here.
Assays:
Acanthamoeba castellanii [1] = assay: Anti-amoebic activity against Acanthamoeba castellanii ATCC 50491 assessed as inhibition of amoebic growth incubated for 48 hrs by resazurin dye based microtiter plate analysis; format: functional
Procedure, shortened: (§1)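 Trophozoites kept axenically in PYG medium at 28 °C, grown to confluence for 48 h, then diluted to 5 × 10^4 trophozoites/mL (1 × 10^4 cells per well). Azoles added from DMSO stocks via PYG to final 0.03125–64 μg/mL (twofold series); 1% DMSO controls. Incubated 48 h at 28 °C, then 0.02% resazurin added for a further 48 h. Purple-to-pink change scored as respiring cells; MIC in triplicate.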

Acanthamoeba polyphaga = assay: Anti-amoebic activity against Acanthamoeba polyphaga ATCC 30461 assessed as inhibition of amoebic growth incubated for 48 hrs by resazurin dye based microtiter plate analysis; format: functional; procedure, shortened: as §1
[2] = (§2) Catalytic inhibition of Acanthamoeba castellanii CYP51 expressed in Escherichia coli HMS-174 (DE3) cells assessed as inhibition of substrate induced 14alpha-demthylation using obtusifoliol as substrate incubated for 1 hr in presence of NADPH-CYP450 reductase by RP-HPLC analysis
Acanthamoeba castellanii [3] = assay: as §2, with “as substrate at […] incubated for” for “as substrate incubated for”, “RP-HPLC analysis relative to control” for “RP-HPLC analysis”; settings: dose 1.5 µM
Acanthamoeba castellanii [4] = assay: Substrate activity at Acanthamoeba castellanii CYP51 expressed in Escherichia coli HMS-174 (DE3) cells assessed as Kcat measured after 20 mins by Michaelis-Menten analysis
Procedure, shortened: (§3)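 Full-length His6-tagged CYP51, purified by Ni-NTA, Q- and CM-Sepharose, reconstituted with rat CPR (0.5 μM P450, 2 μM CPR), 37 °C. […] Rates as nmol product/min/nmol P450 vs total substrate, fitted to Michaelis–Menten hyperbola; triplicate, mean ± SD.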

Acanthamoeba castellanii [5] = assay: Substrate activity at Acanthamoeba castellanii CYP51 expressed in Escherichia coli HMS-174 (DE3) cells assessed as Kcat/Km measured after 20 mins by Michaelis-Menten analysis; procedure, shortened: as §3
[6] = Binding affinity to Acanthamoeba castellanii CYP51 expressed in Escherichia coli HMS-174 (DE3) cells assessed as dissociation constant by UV-Visible spectrophotometry
Acanthamoeba castellanii [7] = assay: Substrate activity at Acanthamoeba castellanii CYP51 expressed in Escherichia coli HMS-174 (DE3) cells assessed as Km measured after 20 mins by Michaelis-Menten analysis; procedure, shortened: as §3
Acanthamoeba castellanii [8] = assay: Substrate activity at Acanthamoeba castellanii CYP51 expressed in Escherichia coli HMS-174 (DE3) cells assessed as Kcat/Km measured after 60 sec by Michaelis-Menten analysis; procedure, shortened: as §3
Acanthamoeba castellanii [9] = assay: Substrate activity at Acanthamoeba castellanii CYP51 expressed in Escherichia coli HMS-174 (DE3) cells assessed as Kcat measured after 60 sec by Michaelis-Menten analysis; procedure, shortened: as §3
Acanthamoeba castellanii [10] = assay: Substrate activity at Acanthamoeba castellanii CYP51 expressed in Escherichia coli HMS-174 (DE3) cells assessed as Km measured after 60 sec by Michaelis-Menten analysis; procedure, shortened: as §3

Structure (SMILES) | MIC (Acanthamoeba castellanii [1]) | MIC (Acanthamoeba polyphaga) | inhibition (Acanthamoeba castellanii [3]) | also measured
O=C(N[C@@H](Cn1ccnc1)c1ccc(Cl)cc1Cl)c1ccc(-c2nnc(-c3ccccc3)o2)cc1 | 4 µM | > 64 µg/mL |  | 
FC(F)(F)c1ccc(N(c2cccnc2)C2CCN(c3ccc(C(F)(F)F)cn3)CC2)cc1 |  |  |  | IC50 [2]: 1300 nM
O=C([C@@H](c1ccc(Cl)cc1)c1cccnc1)N1CCN(c2ccc(C(F)(F)F)cc2)CC1 |  |  |  | IC50 [2]: 5500 nM
O=C(N[C@@H](Cn1ccnc1)c1ccc(-c2ccc(F)cc2)cc1F)c1ccc(-c2nnc(-c3ccccc3)o2)cc1 | > 64 µg/mL | > 64 µg/mL |  | 
CC(=O)N1CCN(c2ccc(OCC3COC(Cn4ccnc4)(c4ccc(Cl)cc4Cl)O3)cc2)CC1 (stereo not given) |  |  | inactive | 
CC(C)(C#N)c1cc(Cn2cncn2)cc(C(C)(C)C#N)c1 |  |  | inactive | 
CC[C@@H]([C@H](C)O)n1ncn(-c2ccc(N3CCN(c4ccc(OC[C@@H]5CO[C@@](Cn6cncn6)(c6ccc(F)cc6F)C5)cc4)CC3)cc2)c1=O |  |  | inactive | 
C[C@@H](c1nc(-c2ccc(C#N)cc2)cs1)[C@](O)(Cn1cncn1)c1ccc(F)cc1F |  |  | inactive | 
Clc1ccc(COC(Cn2ccnc2)c2ccc(Cl)cc2Cl)c(Cl)c1 (stereo not given) |  |  | 25% | 
Clc1ccccc1C(c1ccccc1)(c1ccccc1)n1ccnc1 |  |  | 82% | 
N#Cc1ccc(C(c2ccc(C#N)cc2)n2cncn2)cc1 |  |  | inactive | 
CC(C)=CCC[C@@H](C)[C@H]1CC[C@@]2(C)C3=C(CC[C@]12C)[C@@]1(C)CC[C@H](O)C(C)(C)[C@@H]1CC3 [LANOSTEROL] |  |  |  | kcat (Acanthamoeba castellanii [4]): 0.102 s⁻¹; kcat/Km (Acanthamoeba castellanii [5]): 2000 M⁻¹ s⁻¹; Kd [6]: 1220 nM; Km (Acanthamoeba castellanii [7]): 52 µM
C=C(CC[C@@H](C)[C@H]1CC[C@@]2(C)C3=C(CC[C@]12C)[C@@]1(C)CC[C@H](O)[C@@H](C)[C@@H]1CC3)C(C)C [OBTUSIFOLIOL] |  |  |  | kcat/Km (Acanthamoeba castellanii [8]): 190000 M⁻¹ s⁻¹; kcat (Acanthamoeba castellanii [9]): 0.513 s⁻¹; Kd [6]: 30 nM; Km (Acanthamoeba castellanii [10]): 2.7 µM
O[C@@](Cn1cnnn1)(c1ccc(F)cc1F)C(F)(F)c1ccc(-c2ccc(OCC(F)(F)F)cc2)cn1 [OTESECONAZOLE] | 0.057 µM | 0.114 µM |  | 
C[C@@H](c1ncncc1F)[C@](O)(Cn1cncn1)c1ccc(F)cc1F [VORICONAZOLE] | 0.09 µM | 0.75 µM | 85% | IC50 [2]: 450 nM
N#Cc1ccc(COc2ccc(C#Cc3ccc(C(F)(F)[C@](O)(Cn4cnnn4)c4ccc(F)cc4F)nc3)cc2)cc1 [VT-1598] | 0.077 µM | 0.425 µM |  | IC50 [2]: 250 nM

Reference: ChEMBL document CHEMBL5543170, “Identification of Potent and Selective Inhibitors of Acanthamoeba: Structural Insights into Sterol 14α-Demethylase as a Key Drug Target” (J Med Chem, 2024)
